Data reported in ChEMBL document CHEMBL2424551, “Synthesis, in vitro evaluation and molecular modelling of naphthalimide analogue as anticancer agents” (2013).
Calls of active or inactive are those of the source. The calls are words filed in the database; no cut-off is given here.

What was measured:
Format in all cases: functional
HCT-15 = experiment: Growth inhibition of human HCT15 cells at 10 uM after 48 hrs by SRB assay; details: HCT-15, 48 h, read-out: GI
Outline: (§1)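 Cells grown in RPMI 1640 with 5% FBS and 2 mM L-glutamine, plated at 5000–40,000 cells/well by doubling time and preincubated 24 h (37 °C, 5% CO2); a time-zero plate is TCA-fixed. Single dose added, then 48 h incubation. Fixed with cold TCA, stained with 0.4% SRB, dye solubilized in 10 mM Tris base, absorbance at 515 nm; percent growth vs time-zero and untreated control.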

NCI-H522 = experiment: Growth inhibition of human NCI-H522 cells at 10 uM after 48 hrs by SRB assay; details: NCI-H522, 48 h, read-out: GI; outline: as §1
NCI-H322M = experiment: Growth inhibition of human NCI-H322M cells at 10 uM after 48 hrs by SRB assay; details: read-out: GI; outline: as §1
NCI-H460 = experiment: Growth inhibition of human NCI-H460 cells at 10 uM after 48 hrs by SRB assay; details: NCI-H460, 48 h, read-out: GI; outline: as §1
NCI-H226 = experiment: Growth inhibition of human NCI-H226 cells at 10 uM after 48 hrs by SRB assay; details: NCI-H226, 48 h, read-out: GI; outline: as §1
NCI-H23 = experiment: Growth inhibition of human NCI-H23 cells at 10 uM after 48 hrs by SRB assay; details: NCI-H23, 48 h, read-out: GI; outline: as §1
HOP-92 = experiment: Growth inhibition of human HOP92 cells at 10 uM after 48 hrs by SRB assay; details: HOP-92, 48 h, read-out: GI; outline: as §1
HOP-62 = experiment: Growth inhibition of human HOP62 cells at 10 uM after 48 hrs by SRB assay; details: HOP-62, 48 h, read-out: GI; outline: as §1
CCRF-CEM = experiment: Growth inhibition of human CCRF-CEM cells at 10 uM after 48 hrs by SRB assay; details: read-out: GI; outline: as §1
HL-60(TB) = experiment: Growth inhibition of human HL-60(TB) cells at 10 uM after 48 hrs by SRB assay; details: HL-60, 48 h, read-out: GI
Outline: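 Single-concentration pass across the 60-line panel in RPMI 1640 with 5% FBS. Cells preincubated 24 h, then exposed 48 h at 37 °C, 5% CO2. Read by SRB staining with absorbance at 515 nm. Percent growth is taken relative to time-zero and untreated controls and reported as percent growth inhibition (GI %).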

K562 = experiment: Growth inhibition of human K562 cells at 10 uM after 48 hrs by SRB assay; details: K562, 48 h, read-out: GI; outline: as §1
RPMI-8226 = experiment: Growth inhibition of human RPMI8226 cells at 10 uM after 48 hrs by SRB assay; details: RPMI-8226, 48 h, read-out: GI; outline: as §1
MDA-MB-468 = experiment: Growth inhibition of human MDA-MB-468 cells at 10 uM after 48 hrs by SRB assay; outline: as §1
BT-549 = experiment: Growth inhibition of human BT549 cells at 10 uM after 48 hrs by SRB assay; details: BT-549, 48 h, read-out: GI; outline: as §1
T47D = experiment: Growth inhibition of human T47D cells at 10 uM after 48 hrs by SRB assay; details: read-out: GI
Outline: (§2)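 NCI 60-cell-line screen with a single 10 µM dose. Cells are grown in RPMI 1640 with 5% FBS and 2 mM L-glutamine, plated at 5000–40,000 cells/well according to doubling time, and preincubated 24 h at 37 °C, 5% CO2; time-zero plates are TCA-fixed at that point. Drug exposure is 48 h. Adherent cells are fixed with cold TCA, stained with 0.4% SRB in 1% acetic acid and read at 515 nm. Percent growth is calculated relative to time-zero and untreated controls and reported as GI%.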

MDA-MB-231 = experiment: Growth inhibition of human MDA-MB-231 cells at 10 uM after 48 hrs by SRB assay; details: MDA-MB-231, 48 h, read-out: GI; outline: as §1
PC-3 = experiment: Growth inhibition of human PC3 cells at 10 uM after 48 hrs by SRB assay; details: PC-3, 48 h, read-out: GI; outline: as §1
DU-145 = experiment: Growth inhibition of human DU145 cells at 10 uM after 48 hrs by SRB assay; details: DU-145, 48 h, read-out: GI; outline: as §1
SN12C = experiment: Growth inhibition of human SN12C cells at 10 uM after 48 hrs by SRB assay; details: read-out: GI; outline: as §2
ACHN = experiment: Growth inhibition of human ACHN cells at 10 uM after 48 hrs by SRB assay; details: read-out: GI; outline: as §1
CAKI-1 = experiment: Growth inhibition of human Caki1 cells at 10 uM after 48 hrs by SRB assay; details: CAKI-1, 48 h, read-out: GI; outline: as §1
786-0 = experiment: Growth inhibition of human 786-0 cells at 10 uM after 48 hrs by SRB assay; details: 786-0, 48 h, read-out: GI; outline: as §1
SK-OV-3 = experiment: Growth inhibition of human SKOV3 cells at 10 uM after 48 hrs by SRB assay; details: SK-OV-3, 48 h, read-out: GI; outline: as §2
[1] = Growth inhibition of human NCI-ADR-RES cells at 10 uM after 48 hrs by SRB assay; details: read-out: GI; outline: as §1
OVCAR-5 = experiment: Growth inhibition of human OVCAR5 cells at 10 uM after 48 hrs by SRB assay; details: OVCAR-5, 48 h, read-out: GI; outline: as §1
UACC-62 = experiment: Growth inhibition of human UACC62 cells at 10 uM after 48 hrs by SRB assay; details: UACC-62, 48 h, read-out: GI; outline: as §2
SK-MEL-5 = experiment: Growth inhibition of human SK-MEL-5 cells at 10 uM after 48 hrs by SRB assay; details: SK-MEL-5, 48 h, read-out: GI; outline: as §1
MDA-MB-435 = experiment: Growth inhibition of human MDA-MB-435 cells at 10 uM after 48 hrs by SRB assay; details: MDA-MB-435, 48 h, read-out: GI; outline: as §1
SNB-75 = experiment: Growth inhibition of human SNB75 cells at 10 uM after 48 hrs by SRB assay; details: SNB-75, 48 h, read-out: GI; outline: as §2
SW-620 = experiment: Growth inhibition of human SW620 cells at 10 uM after 48 hrs by SRB assay; details: SW-620, 48 h, read-out: GI; outline: as §2
KM12 = experiment: Growth inhibition of human KM12 cells at 10 uM after 48 hrs by SRB assay; details: KM12, 48 h, read-out: GI; outline: as §1
HCT-116 = experiment: Growth inhibition of human HCT116 cells at 10 uM after 48 hrs by SRB assay; details: HCT-116, 48 h, read-out: GI; outline: as §1

Row | Structure (SMILES) | inhibition of growth at 10 µM (HCT-15) | inhibition of growth at 10 µM (NCI-H522) | inhibition of growth at 10 µM (NCI-H322M) | inhibition of growth at 10 µM (NCI-H460) | inhibition of growth at 10 µM (NCI-H226) | inhibition of growth at 10 µM (NCI-H23) | inhibition of growth at 10 µM (HOP-92) | inhibition of growth at 10 µM (HOP-62) | inhibition of growth at 10 µM (CCRF-CEM) | inhibition of growth at 10 µM (HL-60(TB)) | inhibition of growth at 10 µM (K562) | inhibition of growth at 10 µM (RPMI-8226) | growth inhibition (GI) (MDA-MB-468) | inhibition of growth at 10 µM (BT-549) | inhibition of growth at 10 µM (T47D) | inhibition of growth at 10 µM (MDA-MB-231) | inhibition of growth at 10 µM (PC-3) | inhibition of growth at 10 µM (DU-145) | inhibition of growth at 10 µM (SN12C) | inhibition of growth at 10 µM (ACHN) | further results
1 | O=c1c2cccc3c(Nc4c(F)cccc4F)ccc(c32)c2nc3ccccc3n12 | 24.5% | < 20% | < 20% | 27.3% | 24.9% | < 20% | 35.8% | < 20% | 27.5% | < 20% | < 20% | 24.6% | Active | < 20% | 47.3% | < 20% | < 20% | < 20% | < 20% | < 20% | inhibition of growth at 10 µM (CAKI-1): 38%; inhibition of growth at 10 µM (786-0): < 20%; inhibition of growth at 10 µM (SK-OV-3): < 20%; inhibition of growth at 10 µM [1]: < 20%; inhibition of growth at 10 µM (OVCAR-5): < 20%; inhibition of growth at 10 µM (UACC-62): < 20%; inhibition of growth at 10 µM (SK-MEL-5): < 20%; inhibition of growth at 10 µM (MDA-MB-435): < 20%; inhibition of growth at 10 µM (SNB-75): 20.1%; inhibition of growth at 10 µM (SW-620): < 20%; inhibition of growth at 10 µM (KM12): 21.1%; inhibition of growth at 10 µM (HCT-116): < 20%
2 | CCCCNc1ccc2c3c1cccc3c(=O)n1c3ccccc3nc21 | 23.8% | 28.1% | < 20% | 51.6% | 26.3% | 40% | 38.8% | < 20% | 25% | 36.6% | 21.2% | < 20% | Active | < 20% | 64.3% | 20.2% | < 20% | < 20% | < 20% | < 20% | inhibition of growth at 10 µM (CAKI-1): 56.8%; inhibition of growth at 10 µM (786-0): < 20%; inhibition of growth at 10 µM (SK-OV-3): < 20%; inhibition of growth at 10 µM [1]: < 20%; inhibition of growth at 10 µM (OVCAR-5): < 20%; inhibition of growth at 10 µM (UACC-62): < 20%; inhibition of growth at 10 µM (SK-MEL-5): 24.5%; inhibition of growth at 10 µM (MDA-MB-435): < 20%; inhibition of growth at 10 µM (SNB-75): 26.6%; inhibition of growth at 10 µM (SW-620): < 20%; inhibition of growth at 10 µM (KM12): 22.3%; inhibition of growth at 10 µM (HCT-116): < 20%
3 | O=c1c2cccc3c(NC4CCCCC4)ccc(c32)c2nc3ccccc3n12 | 25.2% | 38.5% | < 20% | 65.3% | 28% | 54% | 51.5% | < 20% | 34.6% | 37.4% | 33.1% | 24.4% | Active | < 20% | 67.5% | < 20% | 20.1% | < 20% | < 20% | 27.1% | inhibition of growth at 10 µM (CAKI-1): 52.8%; inhibition of growth at 10 µM (786-0): < 20%; inhibition of growth at 10 µM (SK-OV-3): < 20%; inhibition of growth at 10 µM [1]: < 20%; inhibition of growth at 10 µM (OVCAR-5): < 20%; inhibition of growth at 10 µM (UACC-62): < 20%; inhibition of growth at 10 µM (SK-MEL-5): 33.9%; inhibition of growth at 10 µM (MDA-MB-435): < 20%; inhibition of growth at 10 µM (SNB-75): < 20%; inhibition of growth at 10 µM (SW-620): < 20%; inhibition of growth at 10 µM (KM12): < 20%; inhibition of growth at 10 µM (HCT-116): < 20%
